PGC1a acetyl inh: PGC1a acetylation modulation, inhibitor mode; U2OS PGC1a acetylation, AlphaScreen anti-acetyl-lysine; with virally co-expressed GCN5 acetyltransferase; AID 651687; inhibition, % at 15.6 µM; 350,000 compounds, 0.17% hits;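 active means every replicate shows inhibition of at least 40%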
FN deposit inh: fibronectin deposition inhibition | AH1F fibroblasts, Alexa488-fibronectin deposition fluorescence, overnight | inhibition, % at 12.6 µM | AID 743247 | 350,000 compounds, 0.086% hits;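 active means mean inhibition across replicates of 30% or more, regardless of how many single replicates reach that level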
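Measured by – fluorescence 485/525 nm · System – AH1F fibroblast monolayer, labelled fibronectin deposition · Amount – 10000 cells per well · Buffer or medium – serum-reduced DMEM (2% serum) · Doses – single dose, pinned · Also added – fluorescent fibronectin at 24 nM final · Schedule – 1 h cell attachment, overnight exposure to compound and label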
ERAP1 HTS inh: blocks human ERAP1 aminopeptidase activity; Q9NZ08; recombinant ERAP1, Leu-AMC fluorescence, 60 min; 340,000 compounds, 0.15% hits; inhibition, % at 10.7 µM; AID 652197;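 active means mean replicate inhibition of at least 30%, or all replicates individually reaching that 30% level; inactive means mean below 30% and not every replicate reaching it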
SIRT5 inh: inhibitors of human sirtuin-5 desuccinylase; Q9NXA8; Purified SirT5, succinyl-peptide AMC, trypsin-coupled fluorescence; inhibition, % at 15 µM; 330,000 compounds, 1.1% hits; in the data active means inhibition above about 15%
Target sequence (Q9NXA8 whole entry, looked up): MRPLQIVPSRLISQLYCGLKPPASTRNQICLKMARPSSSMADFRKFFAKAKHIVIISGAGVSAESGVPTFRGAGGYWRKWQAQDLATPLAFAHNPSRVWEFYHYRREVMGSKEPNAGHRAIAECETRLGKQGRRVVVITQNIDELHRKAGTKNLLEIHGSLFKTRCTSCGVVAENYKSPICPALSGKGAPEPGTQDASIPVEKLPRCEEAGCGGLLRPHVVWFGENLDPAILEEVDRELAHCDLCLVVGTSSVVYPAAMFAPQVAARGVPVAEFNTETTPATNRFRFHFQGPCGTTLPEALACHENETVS
FGF22 binding: FGF22 (human) thermal shift binding; Q9HCT0; recombinant FGF22 thermal shift, SYPRO orange fluorescence; percent of sucrose octasulfate shift, DMSO zero; activity (Tm shift, normalised), % at 9.99 µM; 340,000 compounds, 1.5% hits;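 active means mean Tm shift, scaled 0 neutral to 100 positive control, at about 1.3% or above, every replicate too, limit read from the data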
Target sequence (Q9HCT0 whole entry, looked up): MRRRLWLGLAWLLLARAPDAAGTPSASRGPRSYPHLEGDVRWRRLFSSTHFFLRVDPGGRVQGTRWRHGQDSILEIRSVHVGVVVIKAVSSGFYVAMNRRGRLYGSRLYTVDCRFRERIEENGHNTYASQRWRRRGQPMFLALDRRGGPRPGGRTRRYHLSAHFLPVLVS
Hits are given with their value; i = inactive; nt = not tested or not shown. Compounds with a hit are over-represented: about 2.2% of the library has one in this group of screens.

SMILES	PGC1a acetyl inh	FN deposit inh	ERAP1 HTS inh	SIRT5 inh	FGF22 binding
CC=Cc1ccc2n(c1=O)C[C@H]1[C@H](CO)[C@@H](C(=O)NCCOC)[C@@H]2N1Cc1ccccc1OC (mixture of isomers)	nt	nt	i	i	nt
O=C(O)/C=C\C(=O)Nc1ccc(Oc2ccccc2)cc1	i	i	nt	nt	nt
CC(C)C[C@@]12C(=O)N(c3cccc(Cl)c3)C(=O)N1[C@H](c1ccc(F)cc1)[C@@H]1C(=O)N(C3CCCCC3)C(=O)[C@@H]12	nt	i	nt	nt	i
Cc1ccc(-c2nc3ccc([N+](=O)[O-])cc3[nH]2)cc1	i	i	i	i	1.5
CCc1nnc(NC(=O)CSc2n[nH]c(-c3ccccc3O)n2)s1	i	i	i	i	1.8
O=C(Nc1ccccc1)c1ccc(CN2CCc3ccccc3C2)cc1	i	i	i	i	i
CC(C)NC(=O)Nc1ccc2c(c1)C(=O)N([C@H](C)CO)C[C@@H](C)[C@H](CN(C)C(=O)C1CCCCC1)OCCCC[C@H](C)O2	i	i	nt	nt	nt
O=C(OCC1OC(n2ccc(=O)[nH]c2=O)C2OC12)c1ccccc1 (stereo not given)	i	i	i	nt	43
O=c1c2cc(Cl)ccc2nc(-c2ccccc2)n1O	nt	nt	i	i	46
COc1ccc2c(C)cc(N3CCN(Cc4ccccc4)CC3)nc2c1	i	i	37	i	i
C[C@@H]1CN([C@@H](C)CO)C(=O)c2cc(NS(=O)(=O)c3cccs3)ccc2O[C@@H]1CN(C)C(=O)Nc1cccc2ccccc12	i	i	i	i	i
Cc1ccc(S(=O)(=O)Nc2ccc3c(c2)C(=O)N([C@H](C)CO)C[C@@H](C)[C@H](CN(C)S(=O)(=O)c2ccccc2)OCCCC[C@H](C)O3)cc1	i	i	i	i	nt
Cc1nc(C)c(CC(=O)N2CCc3c([nH]c4ccccc34)C2c2ccccn2)s1 (stereo not given)	nt	nt	i	18	i
CCn1c(C)[n+](Cc2ccccc2)c2ccc(C(=O)OC)cc21	nt	i	i	i	43
CO[C@@H]1CN(C)C(=O)c2cc(NS(C)(=O)=O)ccc2OC[C@H](C)N(C)C[C@@H]1C	i	i	i	i	i
CC1Cc2ccccc2N1CC(=O)Nc1ccc(Cl)c(S(=O)(=O)N(C)C)c1 (stereo not given)	i	i	i	16	i
CCOC(=O)N1CCN(C(=O)CSc2ccc3nnc(-c4ccccn4)n3n2)CC1	i	i	i	16.2	i
COc1ccc(C=NNC(=S)NN=Cc2ccc(OC)c(OC)c2)cc1OC	i	nt	i	i	i
O=C(C[C@H]1C/C=C\CC[C@H](Cc2ccc(F)cc2)C(=O)O[C@@H](c2ccccc2)CNC1=O)N[C@@H](CO)Cc1ccccc1	nt	i	i	i	44.1
Cc1cc(NC(=S)N(Cc2cccc(Br)c2)CC2CCC(C(=O)O)CC2)ccc1Cl (stereo not given)	nt	i	nt	nt	i
CCS(=O)(=O)N1CCC(C(=O)NCc2ccc(OC)cc2)CC1	i	i	i	i	43
C[C@H]1CN([C@@H](C)CO)C(=O)Cc2cc(NS(=O)(=O)c3cccs3)ccc2O[C@@H]1CN(C)CC1CCCCC1	i	i	i	i	i
CCn1c(SCC(=O)NCc2ccccc2)nnc1C(CO)NC(=O)c1ccccc1 (stereo not given)	nt	i	32	i	i
Cc1ccccc1-c1ccccc1[C@@H]1[C@H](C#N)N(C(=O)c2ccccc2)[C@H]1CO	i	i	i	i	i
CC(NC(=O)Nc1ccc(Cl)cc1)C1CCCO1 (stereo not given)	i	i	i	i	43
SMILES	PGC1a acetyl inh	FN deposit inh	ERAP1 HTS inh	SIRT5 inh	FGF22 binding
C[C@@H]1CN([C@@H](C)CO)C(=O)c2cc(NC(=O)CCC(F)(F)F)ccc2O[C@@H]1CN(C)S(=O)(=O)c1ccc(F)cc1	i	i	i	i	i
CCOc1ccc(CCNC(=O)c2cccc(S(=O)(=O)N3CCCCC3)c2)cc1OCC	i	i	i	i	i
CCCN1C[C@H](C)[C@@H](OC)CN(C)C(=O)c2ccc(NC(=O)c3ccccc3)cc2OC[C@H]1C	i	i	i	i	i
C[C@@H]1CN([C@H](C)CO)C(=O)c2cc(-c3ccc(C#N)cc3)cnc2O[C@H]1CN(C)C(=O)CN(C)C	i	i	i	i	i
CC(/C=N\N1CCN(Cc2ccc(C)cc2)CC1)=C\c1ccccc1	i	i	i	i	43.8
COc1cnn(-c2ccc(Br)cc2)c(=O)c1SCc1ccccc1	nt	i	i	28.3	i
CN(CC(=O)Nc1ccc(Cl)c(C(F)(F)F)c1)C(=O)c1cc(=O)[nH]c2ccccc12	i	i	i	i	i
CCN(CC)CCOC(c1ccccc1)c1ccc(C)cc1 (stereo not given)	nt	i	i	i	i
CS(=O)(=O)c1nc(S(=O)(=O)c2ccc(Cl)cc2)c(N2CCC3(CC2)OCCO3)s1	i	i	i	i	i
CC(C)CC#Cc1ccc2c(c1)O[C@H](CN(C)C(=O)C1CCC1)[C@H](C)CN([C@@H](C)CO)S2(=O)=O	i	nt	i	i	i
CCS(=O)(=O)N1N=C(c2cccc(NS(C)(=O)=O)c2)CC1c1ccccc1 (stereo not given)	nt	i	i	i	i
CN1CCCN(Cc2nc(-c3cccc(C(F)(F)F)c3)no2)CC1	nt	i	i	i	43
CC(C)C[C@H](NC(=O)Nc1cccc(Br)c1)C(=O)O	i	i	i	i	44
COc1ccc(/C=C(/NC(=O)c2ccccc2)C(=O)N2CCCC2)cc1OC	nt	i	i	i	i
COc1cccc(NC(=O)CSc2nnc(NC(=O)c3ccco3)s2)c1	i	i	i	i	i
O=C1Nc2ccccc2N(C(=O)c2ccc3ccccc3c2)C1c1nc2ccccc2[nH]1 (stereo not given)	nt	i	i	16	i
C[C@H]1CN([C@@H](C)CO)C(=O)c2cccc(NC(=O)CCCCCC(=O)Nc3ccccc3N)c2O[C@@H]1CN(C)Cc1ccc(-c2ccccc2)cc1	i	nt	i	17.1	i
CCOC(=O)C1=C(C)NC(=S)NC1C (stereo not given)	i	i	i	i	44
C[C@H]1CN([C@@H](C)CO)S(=O)(=O)c2ccc(C3=CCCCC3)cc2O[C@@H]1CN(C)S(=O)(=O)c1ccc(F)cc1	i	nt	i	33	i
CC1CCCCC1NC(=O)COC(=O)c1cc(=O)[nH]c2ccccc12 (stereo not given)	i	i	i	i	i
O=C(/C=C/c1ccc(S(=O)(=O)N2CCOCC2)cc1)NC(=S)Nc1ccc(Cl)cc1Cl	nt	i	i	i	43
CCOC1=C/C(=C/c2c(N)n3nc(S(=O)(=O)CC)sc3nc2=O)C=CC1=O	nt	i	i	i	nt
C[C@@H]1CN([C@@H](C)CO)C(=O)c2cc(NC(=O)CCN3CCOCC3)ccc2O[C@H]1CN(C)Cc1ccc2c(c1)OCO2	i	i	i	i	i
COCCNc1nc(NCc2ccc(C(C)C)cc2)c2sccc2n1	nt	i	i	nt	23
O=C(O)CSc1cc(C(=O)c2ccccc2O)cn2c(=O)c3c4c(sc3nc12)CCCC4	i	i	i	37.3	i
COC(=O)C1=C(C)N(CC(C)C)C(=S)NC1c1cccc(Br)c1 (stereo not given)	nt	i	i	nt	i
O=C1CCCc2c1cc(C(=O)O)c(=O)n2-c1ccccc1	i	i	i	i	43
C[C@@H]1CN([C@H](C)CO)S(=O)(=O)c2ccc(C3=CCCCC3)cc2O[C@H]1CN(C)C(=O)Nc1ccc2c(c1)OCO2	i	nt	i	20	i

High-throughput results deposited in PubChem BioAssay by Broad Institute.
